Assay results from ChEMBL document CHEMBL3576774, “Dactylomelane diterpenes from the sea hare Aplysia depilans” (J Nat Prod, 2015).
pIC50: −log10 of the molar value.

Assays:
Assay type in all cases: functional, cell-based
A549 = experiment: Cytotoxic activity against human A549 cells assessed as reduction in cell growth incubated for 48 hrs by MTT assay
Method in brief: (§1)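 Monolayers maintained in DMEM with 10% FBS, penicillin/streptomycin at 37 °C, 5% CO2, and passaged at 80–90% confluence. Log-phase cells were seeded at 1 × 10^5 cells/mL and allowed to attach for 24 h. They were then exposed to DMSO-diluted compounds at various concentrations for 48 h. MTT was added at 0.5 mg/mL final for 4 h, dissolved in HCl/2-propanol, and read at 545 nm. Triplicates; IC50 from 3–4 experiments versus untreated control.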

HepG2 = experiment: Cytotoxic activity against human HepG2 cells assessed as reduction in cell growth incubated for 48 hrs by MTT assay; method in brief: as §1
HeLa = experiment: Cytotoxic activity against human HeLa cells assessed as reduction in cell growth incubated for 48 hrs by MTT assay; method in brief: as §1
MCF7 = experiment: Cytotoxic activity against human MCF7 cells assessed as reduction in cell growth incubated for 48 hrs by MTT assay; method in brief: as §1
A-431 = experiment: Cytotoxic activity against human A431 cells assessed as reduction in cell growth incubated for 48 hrs by MTT assay; conditions: A-431, 48 h; method in brief: as §1

## C=CC(C)(O)CC[C@@H]1C(=C)CC[C@H](Br)[C@@]1(C)CCC(=O)C(C)C (some centres undefined)
A549; Homo sapiens, A549, 48 h
  pIC50: < 4.00
HepG2; Homo sapiens, HepG2, 48 h
  pIC50: < 4.00
HeLa; Homo sapiens, HeLa, 48 h
  pIC50: 4.15
MCF7; Homo sapiens, MCF7, 48 h
  pIC50: < 4.00
A-431
  pIC50: < 4.00

## C=CC(C)(O)CC[C@H]1[C@](C)(CCC=C(C)C)[C@@H](Br)CC[C@@]1(C)O (some centres undefined)
A549; Homo sapiens, A549, 48 h
  pIC50: < 4.00
HepG2; Homo sapiens, HepG2, 48 h
  pIC50: < 4.00
HeLa; Homo sapiens, HeLa, 48 h
  pIC50: 4.04
MCF7; Homo sapiens, MCF7, 48 h
  pIC50: 4.11
A-431
  pIC50: < 4.00

## C=CC(C)(O)CC[C@@H]1C(=C)CC[C@H](Br)[C@@]1(C)CCC(O)C(C)(C)Cl (relative stereo)
A549; Homo sapiens, A549, 48 h
  pIC50: 4.03
HepG2; Homo sapiens, HepG2, 48 h
  pIC50: 4.31
HeLa; Homo sapiens, HeLa, 48 h
  pIC50: 4.21
MCF7; Homo sapiens, MCF7, 48 h
  pIC50: 4.15
A-431
  pIC50: < 4.00

## C=CC(C)(O)CC[C@@H]1C(=C)CC[C@H](Br)[C@@]1(C)CCC(O)C(C)(C)O (relative stereo)
A549; Homo sapiens, A549, 48 h
  pIC50: < 4.00
HepG2; Homo sapiens, HepG2, 48 h
  pIC50: < 4.00
HeLa; Homo sapiens, HeLa, 48 h
  pIC50: < 4.00
MCF7; Homo sapiens, MCF7, 48 h
  pIC50: < 4.00
A-431
  pIC50: < 4.00

## C=CC(C)(O)CC[C@@H]1C(=C)CC[C@H](Br)[C@@]1(C)CCC(OC)C(C)(C)O (relative stereo)
A549; Homo sapiens, A549, 48 h
  pIC50: < 4.00
HepG2; Homo sapiens, HepG2, 48 h
  pIC50: < 4.00
HeLa; Homo sapiens, HeLa, 48 h
  pIC50: < 4.00
MCF7; Homo sapiens, MCF7, 48 h
  pIC50: < 4.00
A-431
  pIC50: < 4.00

## C=CC(C)(O)CC[C@@H]1C(=C)CC[C@H](Br)[C@@]1(C)CCC1OC1(C)C (relative stereo)
A549; Homo sapiens, A549, 48 h
  pIC50: < 4.00
HepG2; Homo sapiens, HepG2, 48 h
  pIC50: 4.27
HeLa; Homo sapiens, HeLa, 48 h
  pIC50: 4.24
MCF7; Homo sapiens, MCF7, 48 h
  pIC50: 4.14
A-431
  pIC50: < 4.00

## C=CC(C)(O)CC[C@@H]1C(=C)CC[C@H](Br)[C@@]1(C)CCC(O)C(=C)C (relative stereo)
A549; Homo sapiens, A549, 48 h
  pIC50: < 4.00
HepG2; Homo sapiens, HepG2, 48 h
  pIC50: < 4.00
HeLa; Homo sapiens, HeLa, 48 h
  pIC50: < 4.00
MCF7; Homo sapiens, MCF7, 48 h
  pIC50: < 4.00
A-431
  pIC50: < 4.00

## C=CC(C)(O)CC[C@@H]1C(=C)CC[C@H](Br)[C@@]1(C)CCC(Br)C(C)(C)O (relative stereo; 2)
A549; a549
  pIC50: 4.06
HepG2; hepg2
  pIC50: 4.18
HeLa; hela
  pIC50: 4.32
MCF7; mcf7
  pIC50: 4.22

## C=CC(C)(O)CC[C@@H]1C(=C)CC[C@H](Br)[C@@]1(C)CCC(Br)C(C)(C)O (relative stereo; 3)
A549; Homo sapiens, A549, 48 h
  pIC50: < 4.00
HepG2; Homo sapiens, HepG2, 48 h
  pIC50: < 4.00
HeLa; Homo sapiens, HeLa, 48 h
  pIC50: 4.04
MCF7; Homo sapiens, MCF7, 48 h
  pIC50: < 4.00
A-431
  pIC50: < 4.00

## CCCCCCCCCCCCCCCCOP(=O)([O-])OCC[N+](C)(C)C [MILTEFOSINE]
A549; Homo sapiens, A549, 48 h
  pIC50: 5.07
HepG2; Homo sapiens, HepG2, 48 h
  pIC50: 4.58
HeLa; Homo sapiens, HeLa, 48 h
  pIC50: 4.78
MCF7; Homo sapiens, MCF7, 48 h
  pIC50: 5.04
A-431
  pIC50: 4.92
